From PubChem
CCR6 antagonist = blocks CCL20-driven beta-arrestin recruitment at human CCR6; CHO-K1 CCR6 PathHunter beta-arrestin, luminescence, CCL20-stimulated; inhibition, % at 20 µM; hit rate 0.49% among 340,000; AID 493098;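 active means compounds whose inhibition of the agonist-driven luminescence signal at 20 µM reaches about 50%, limit read from the data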;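 further: cells stimulated with CCL20 at 14 nM final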
APJ antag = APJ receptor antagonism | P35414 | CHO-K1 APJ beta-arrestin complementation, luminescence | inhibition, % at 20 µM | hit rate 0.32% among 330,000 | AID 2521;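 active means inhibition above about 40% at 20 µM, limit read from the data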;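 further: cells challenged with 10 nM apelin-13 agonist together with compound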
CXCR6 block = blocks human CXCR6 beta-arrestin recruitment; O00574; CHO-K1 PathHunter CXCR6 beta-arrestin, luminescence; inhibition, % at 20 µM; hit rate 0.36% among 360,000; in the data active means inhibition above about 34%, passing the limit was not always enough;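 further: antagonist mode with CXCL16 agonist at 10 nM final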
m5-HT2A agonist = agonists of mouse serotonin 5-HT2A receptor (HTR2A); P35363; CHO-K1 mHTR2A beta-arrestin complementation, luminescence; percent of 30 µM serotonin response; activation, % at 7.6 µM; hit rate 0.66% among 360,000;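 active means activation above a run cutoff, the mean activation of all tested compounds plus 3 SD, cut at about 14% in these data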
APJ ag = agonists of human APJ apelin receptor; P35414; CHO-K1 APJ PathHunter beta-arrestin, luminescence; 0% DMSO wells, 100% apelin; activation, % at 20 µM; hit rate 0.11% among 330,000; AID 2520;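 active means activation more than six SD over the plate average, tested at 20 µM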
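Assay system: CHO-K1 APJ beta-arrestin complementation cell line / Compound: single test compound dose, 20 µM final, 1% DMSO / Times: overnight seeding, 90 min compound at 25 °C, 1 h detection / Technique: beta-gal luminescence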
EBI2 antag = antagonists of human EBI2 receptor; hit rate 0.81% among 360,000; inhibition, % at 5 µM; EBI2 beta-arrestin recruitment, luminescence, 7a,25-OHC stimulated; P32249; AID 651636; in the data active means inhibition above about 38%;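 further: enzyme fragment complementation signal reports receptor beta-arrestin coupling in cells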
Target sequence (P32249 whole entry, looked up, the tested form may be a part): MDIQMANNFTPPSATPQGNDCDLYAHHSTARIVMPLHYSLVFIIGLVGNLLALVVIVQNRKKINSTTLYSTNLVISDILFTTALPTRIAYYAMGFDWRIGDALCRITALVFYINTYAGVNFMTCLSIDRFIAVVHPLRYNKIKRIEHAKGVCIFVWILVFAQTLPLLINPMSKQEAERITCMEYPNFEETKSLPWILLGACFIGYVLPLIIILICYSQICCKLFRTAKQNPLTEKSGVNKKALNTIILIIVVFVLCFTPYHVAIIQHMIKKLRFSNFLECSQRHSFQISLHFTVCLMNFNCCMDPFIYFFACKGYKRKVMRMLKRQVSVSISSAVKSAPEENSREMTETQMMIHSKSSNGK
APJ ag conf = confirmation of human APJ apelin receptor agonists; shares compounds with APJ ag; AID 2764; activation, % at 20 µM; hit rate 10% among 310; CHO-K1 APJ PathHunter beta-arrestin, luminescence;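 active means activation above 40%, taking the highest of four retests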
APJ antag conf = APJ receptor antagonism confirmation; shares compounds with APJ antag; APJ beta-arrestin recruitment, luminescence, antagonist mode; inhibition, % at 20 µM; hit rate 66% among 950; AID 2766; in the data active means inhibition above about 50%
OPRM1 ag = counter-screen for mouse HTR2A agonists: human mu opioid receptor agonists | U2OS OPRM1 beta-arrestin PathHunter, luminescence; DMSO 0%, DAMGO 9.3 µM 100% | AID 624380 | activation, % at 9.3 µM | hit rate 5.3% among 2,300 | shares compounds with m5-HT2A agonist;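 active means mean activation above the mean of DMSO-only wells plus 3 SD, cut at about 0.5% in these data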
HTR2A ag conf = mouse HTR2A agonism confirmed; AID 624381; hit rate 19% among 2,300; CHO-K1 PathHunter beta-arrestin recruitment, luminescence; DMSO 0%, 30 µM serotonin 100%; activation, % at 7.6 µM; shares compounds with m5-HT2A agonist;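 active means mean activation across triplicates above the hit threshold derived in the original primary screen, cut at about 15% in these data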
Of the large screens only hits and unclear results are named; the others gave an inactive call (follow-up assays come after a bar, where shown). An excerpt weighted towards active compounds, which were near 2.1% of everything screened.

Cc1cc(C)c2nc(N(CCCN(C)C)C(=O)c3ccc4c(c3)OCCO4)sc2c1	none
COC(=O)C1=C(Cn2cnc3ccccc32)NC(=O)NC1c1cc(C)ccc1C (centres undefined)	APJ antag 46, m5-HT2A agonist 73, APJ ag 76 | APJ ag conf 62 | APJ antag conf inactive | HTR2A ag conf 46
CSc1cccc(NC(=S)NC(=O)CCc2ccccc2)c1	APJ ag 43 | APJ ag conf 51
N#CC1=C(N)C(C#N)(C#N)C(c2cccnc2)C2CN(C(=O)OCc3ccccc3)CC=C12 (centres undefined)	CCR6 antagonist 53.0, APJ antag 49.7 | APJ antag conf inactive
CCN(CC(=O)Nc1ccc(NC(C)=O)cc1)C(=O)c1ccc(NC2CC2)c([N+](=O)[O-])c1	none
Cc1ccc(C(=O)O)cc1NC(=S)NC(=O)c1ccc([N+](=O)[O-])c(C)c1	APJ antag 40.0 | APJ antag conf inactive
COc1cc2c(cc1OC)C(c1cccc([N+](=O)[O-])c1)NC(=O)C2 (centres undefined)	none
Cc1ccc(-c2cc3c(nn2)-c2ccccc2C3=O)cc1	APJ antag 43.3, EBI2 antag 59.6 | APJ antag conf 147.0
Cc1ccnc2nc(C(=O)Nc3cc(Cl)ccc3N3CCOCC3)nn12	APJ antag 57.0 | APJ antag conf inactive
C[C@@H]1CN([C@@H](C)CO)C(=O)CCCn2nncc2CO[C@H]1CN(C)Cc1cccc(O)c1	none (no result: CCR6 antagonist, APJ antag, APJ ag)
Cc1cc(C)nc(-n2ncc3c2CC(C)CC3=O)n1 (centres undefined)	none
Cc1ccc(-c2nnc(N3CCOCC3)c3ccccc23)cc1S(=O)(=O)N(C)C	none
COc1cc2c(cc1OC)C1(CCCC1)CNC2c1cccc([N+](=O)[O-])c1 (centres undefined)	CCR6 antagonist 78.4, APJ antag 47.3, CXCR6 block 63.3 | APJ antag conf 78.2
CCC(=O)NC(=S)NNC(=O)c1ccc(OC)cc1	none
Cc1cc(C(=O)CSc2nc3ccccc3[nH]2)c(C)n1CC1CCCO1 (centres undefined)	m5-HT2A agonist 25, APJ ag 21 | APJ ag conf inactive | OPRM1 ag inactive | HTR2A ag conf inactive
Cc1cc(C)cc(NC(=O)N2CCC(C(=O)c3ccc(F)cc3)CC2)c1	none
Cc1cc(C)cc(N(CC(=O)NCCSc2ccccn2)S(=O)(=O)c2ccccc2)c1	APJ antag 42.8 | APJ antag conf inactive
N/C(=N\OC(=O)COc1ccc(Cl)cc1Cl)c1ccncc1	none (no result: APJ antag, APJ ag)
Cc1nn(CCC(=O)NNC(=S)Nc2ccc(F)cc2)c(C)c1Br	APJ antag 51.8 | APJ antag conf 108.0
O=C(NC1CC1)c1ccc(NS(=O)(=O)c2ccccc2)cc1	none
CC(C)NC(=S)N/N=C1\CCCCC1C1CCCCC1 (centres undefined)	CCR6 antagonist 85, APJ antag 43 | APJ antag conf 85
COc1ccc(CCNC(C)=O)cc1	none
Fc1cc2ncn(Cc3ccccc3)c2cc1F	APJ antag 61.4 | APJ antag conf inactive
COc1ccc(N=C2C(=O)N3c4c(cccc42)C(C)=CC3(C)C)cc1	CCR6 antagonist 50.3, APJ antag 45.7 | APJ antag conf 88.9
O=C(/C=C/c1cccc(C(F)(F)F)c1)NNC(=O)c1ccncc1	none
COc1cc(/C=C2\CCC/C(=C\c3ccc(O)c(OC)c3)C2=O)ccc1O	APJ antag 40 | APJ antag conf 80
c1ccc(-c2nc(N3CCCCCC3)nc(-n3ccnc3)n2)cc1	APJ ag 26 | APJ ag conf inactive
COC(=O)[C@@H]1CCCN1C(=O)c1ccc(OC2CCN(Cc3ccccn3)CC2)cc1	none
CNS(=O)(=O)c1ccc(C(=O)NCC(=O)NCCC(c2ccccc2)c2ccccc2)cc1	none
CCc1nn(CC(=O)N2CCN(CC)CC2)c(=O)c2cc3sccc3n12	none
CCCOc1ccc(C(=O)NNC(=S)NC(C)=O)cc1	none
O=C(C[N+]1(CC#Cc2ccccc2)CCOCC1)c1ccc(Cl)cc1	CCR6 antagonist 62, APJ antag 90, CXCR6 block 42 | APJ antag conf 108
Cc1sc2nc(SCC(=O)N3CC(C)OC(C)C3)n(C)c(=O)c2c1C (centres undefined)	none
CCOc1cc(/C=C2\CN(CC)C/C(=C\c3ccc(O)c(OCC)c3)C2=O)ccc1O	APJ antag 48 | APJ antag conf 101
O=C1CC(NC2CCN(C(=O)c3cccc(F)c3)CC2)C(=O)N1 (centres undefined)	none
CC(C)CN(Cc1cc(=O)oc2cc(-c3ccccc3)c(O)cc12)CC(C)C	m5-HT2A agonist 16, APJ ag 19 | APJ ag conf inactive | OPRM1 ag 2.3 | HTR2A ag conf 22
COc1ccc(CCN2C(=O)CC(C(N)=O)SC2=Nc2ccc(F)cc2)cc1OC (centres undefined)	none
CC(=O)c1ccc(N2CCN(C(=O)c3cc4c(C)nc5ccccc5c4o3)CC2)cc1	none
COc1ccccc1NC(=O)CCC(=O)OCC(=O)c1ccc(C)c([N+](=O)[O-])c1	APJ antag 50.2 | APJ antag conf 62.0
COc1ccc(-c2csc(C3=C(O)CN(Cc4ccc(S(N)(=O)=O)cc4)C3=N)n2)cc1OC	none
CN(C)c1ccc2nc3c(=O)[nH]c(=O)nc-3n(CC(O)C(O)C(O)CO)c2c1 (centres undefined)	APJ antag 70 | APJ antag conf 70
Cc1ccc(NC(=S)NCC2CCCO2)cc1 (centres undefined)	APJ antag 45 | APJ antag conf inactive
CCN1C(c2ccccc2)=C(c2ccccc2)S/C1=C\C=C1/SC(=S)N(C)C1=O	APJ ag 115 | APJ ag conf 292
O=C1NN(c2ccccc2)C(=O)/C1=C\c1ccc(-c2cc([N+](=O)[O-])ccc2O)o1	CCR6 antagonist 62.3, APJ antag 45.6, CXCR6 block 42.8 | APJ antag conf 93.3
CCCCCCCCCn1c2c(c(=N)c3c1CCC3)CCCC2	APJ antag 41, APJ ag 10 | APJ ag conf inactive | APJ antag conf inactive
Cc1cc(C)c2ccc(N)nc2c1O	CCR6 antagonist 62, APJ antag 51, CXCR6 block 49 | APJ antag conf 59
CCN(CC)CCNC(=O)c1cc(-c2cccnc2)nc2ccc(S(=O)(=O)N3CCC(C)CC3)cc12	APJ ag 52 | APJ ag conf inactive
